Jurkat viability = reduces viability or proliferation of Jurkat cells; Jurkat E6.1 viability, ATP luminescence, 48 h; inhibition, % at 4 µM; 56,000 tested, 1.2% active; AID 463;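 active = inhibition above the mean inhibition of all tested compounds plus 3 SD, cut at about 28% in these data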
SF1 activator = activators of human nuclear receptor SF-1. Q13285. 65,000 tested, 1.9% active. CHO-K1 Gal4-SF-1 LBD luciferase reporter; % increase over DMSO SF-1-specific signal. AID 522. activation, % at 10 µM;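 active = activation above the mean activation of all tested compounds plus 3 SD, cut at about 50% in these data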
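Assay system: CHO-K1 cells co-transfected with Gal4 DBD–human SF-1 LBD, 5xGal4 luciferase reporter; doses: 10 µM only; incubation: 20 h compound exposure at 37 °C after 1 h cell settling; signal: luciferase light emission; evaluation: percent activation versus DMSO; repeats: one test per compound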
HEK293 NFkB inh = lowers PMA/ionomycin-induced NF-kB signal in HEK293 cells; inhibition, % at 3 µM; 62,000 tested, 0.21% active; HEK-293 NF-kB luciferase reporter, luminescence;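 active = inhibition above the mean of all tested compounds plus 3 SD, cut at about 40% in these data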
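Reagent: PMA plus ionomycin mix as NF-kB-activating stimulus. Assay system: NF-kB luciferase reporter HEK-293 cells. Technique: luminescence from luciferase substrate reagent. Incubation: 1 h compound pre-incubation, 16 h PMA/ionomycin at 37 °C. Benchmarks: DMSO only as uninhibited control, 10 µM reference inhibitor as full inhibition. Repeats: tested once.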
RORa activator = activators of human nuclear receptor RORA; activation, % at 10 µM; 65,000 tested, 1.5% active; CHO-K1 Gal4-RORA LBD luciferase reporter, luminescence; percent increase over mock-subtracted basal signal;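 active = activation above the mean of all tested compounds plus 3 SD, cut at about 49% in these data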
Target sequence (P35398 whole entry, looked up, the tested form may be a part): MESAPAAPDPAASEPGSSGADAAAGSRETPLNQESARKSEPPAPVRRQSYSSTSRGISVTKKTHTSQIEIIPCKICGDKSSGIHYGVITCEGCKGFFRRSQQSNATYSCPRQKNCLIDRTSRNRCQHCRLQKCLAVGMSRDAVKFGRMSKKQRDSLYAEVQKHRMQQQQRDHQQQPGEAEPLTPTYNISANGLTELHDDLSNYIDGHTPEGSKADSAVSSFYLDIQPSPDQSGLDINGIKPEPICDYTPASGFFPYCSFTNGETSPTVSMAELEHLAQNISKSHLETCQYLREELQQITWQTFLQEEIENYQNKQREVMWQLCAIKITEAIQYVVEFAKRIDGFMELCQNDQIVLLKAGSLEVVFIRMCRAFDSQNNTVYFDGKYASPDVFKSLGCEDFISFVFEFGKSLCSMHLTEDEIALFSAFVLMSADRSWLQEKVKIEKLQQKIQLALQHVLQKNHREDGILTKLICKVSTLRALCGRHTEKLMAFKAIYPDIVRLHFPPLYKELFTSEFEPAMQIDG
Numbers stand for hits. A selection: hits, their analogues and other compounds. The true share with any hit is near 3.9%.

What do the screens show for `OCc1nn2c(c1Br)NC(c1ccccc1)CC2C(F)(F)F` (stereo unspecified)?
Jurkat viability: inactive; SF1 activator: inactive; HEK293 NFkB inh: inactive; RORa activator: inactive

How did CC(=O)N=c1cccc(NC(C)=O)n1O do in these assays?
Jurkat viability: inactive; SF1 activator: inactive; HEK293 NFkB inh: inactive; RORa activator: inactive

How did Cc1cccc(-n2ncc3c(NCc4ccccc4)ncnc32)c1 do in these assays?
Jurkat viability: 83; SF1 activator: 82; HEK293 NFkB inh: inactive; RORa activator: 78

How did CCCCCCS(=O)Cc1ccccc1 (stereo unspecified) do in these assays?
Jurkat viability: inactive; SF1 activator: inactive; HEK293 NFkB inh: inactive; RORa activator: inactive

How did O=C(CSc1nnc(-c2cccs2)o1)N1CCCCC1 do in these assays?
Jurkat viability: inactive; SF1 activator: 63; HEK293 NFkB inh: inactive; RORa activator: inactive

What do the screens show for `COc1cccc(CNc2ccc3c(c2)ncn3C(C)C)c1OC`?
Jurkat viability: inactive; SF1 activator: 55; HEK293 NFkB inh: inactive; RORa activator: inactive

How did c1ccc2c(c1)CCN(c1nc3ccccc3n3cnnc13)C2 do in these assays?
Jurkat viability: inactive; SF1 activator: inactive; HEK293 NFkB inh: inactive; RORa activator: inactive

How did Nc1nonc1-c1noc(CCCN2C(=O)c3ccccc3C2=O)n1 do in these assays?
Jurkat viability: inactive; SF1 activator: 49.5; HEK293 NFkB inh: inactive; RORa activator: inactive

How did CCCCC1CCC(c2nc(-c3cccnc3)no2)CC1 (stereo unspecified) do in these assays?
Jurkat viability: inactive; SF1 activator: inactive; HEK293 NFkB inh: inactive; RORa activator: inactive

How did O=C(Cc1cccs1)Nc1ccc(NC(=O)c2ccco2)cc1 do in these assays?
SF1 activator: inactive; HEK293 NFkB inh: inactive; RORa activator: inactive

Results for CCCc1nc2c(sc3nc4c(cc32)COC(C)(C)C4)c(=O)n1Cc1ccco1 ?
Jurkat viability: inactive; SF1 activator: inactive; HEK293 NFkB inh: inactive; RORa activator: inactive

How did CCN(CC)C(=O)CSc1ncnc2c1nnn2-c1ccc(F)cc1 do in these assays?
Jurkat viability: inactive; SF1 activator: inactive; HEK293 NFkB inh: inactive; RORa activator: inactive

What do the screens show for `O=C(NCc1cccs1)c1ccc(Cl)s1`?
Jurkat viability: inactive; SF1 activator: inactive; HEK293 NFkB inh: inactive; RORa activator: inactive

Results for CC(C)(C)n1ncc2c(=O)n(CC(=O)c3ccccc3)cnc21 ?
Jurkat viability: inactive; SF1 activator: 93; HEK293 NFkB inh: inactive; RORa activator: 55

Results for CN1CCN(C(=O)C2CC(c3c(F)cccc3Cl)=NO2)CC1 (stereo unspecified) ?
Jurkat viability: inactive; SF1 activator: inactive; HEK293 NFkB inh: inactive; RORa activator: inactive

What do the screens show for `CCC(=O)Nc1ccc(NC(=O)c2ccccn2)cn1`?
Jurkat viability: inactive; SF1 activator: inactive; HEK293 NFkB inh: inactive; RORa activator: 65.4

Results for O=C(CSc1ncccn1)NCc1ccccc1Cl ?
Jurkat viability: inactive; SF1 activator: 68; HEK293 NFkB inh: inactive; RORa activator: inactive

How did Cc1ccc(C(=O)Nc2ccc3c(c2)CCC3)o1 do in these assays?
Jurkat viability: inactive; SF1 activator: 59; HEK293 NFkB inh: inactive; RORa activator: inactive

Results for O=C(CSc1nc2ccccc2o1)Nc1nc2c(s1)CCCC2 ?
Jurkat viability: inactive; SF1 activator: inactive; HEK293 NFkB inh: inactive; RORa activator: inactive

How did CCSc1nnc(NC(=O)c2cc3c(s2)CCCC3)s1 do in these assays?
Jurkat viability: inactive; SF1 activator: 52; HEK293 NFkB inh: inactive; RORa activator: inactive

Results for Nc1nc(N)c2sc3nc4c(cc3c2n1)CCC4 ?
Jurkat viability: inactive; SF1 activator: 57.1; HEK293 NFkB inh: inactive; RORa activator: 56.1

What do the screens show for `CCN(CCCn1c(SCC#N)nc2ccccc2c1=O)c1ccccc1`?
Jurkat viability: inactive; SF1 activator: inactive; HEK293 NFkB inh: inactive; RORa activator: inactive

Results for O=C(NCc1cccs1)C1CCN(c2ccc(S(=O)(=O)N3CCOCC3)cc2Cl)CC1 ?
Jurkat viability: 91.1; SF1 activator: inactive; HEK293 NFkB inh: inactive; RORa activator: inactive

Results for c1coc(-c2nc(-c3ccncc3)no2)c1 ?
Jurkat viability: inactive; SF1 activator: 50; HEK293 NFkB inh: inactive; RORa activator: inactive

What do the screens show for `COc1cc(CNc2ccc(N3CCOCC3)c(C(=O)O)c2)ccc1OCC(N)=O`?
Jurkat viability: inactive; SF1 activator: inactive; HEK293 NFkB inh: inactive; RORa activator: inactive

Results for O=C(Nc1cccc(Cl)c1)NC1CCCCC1 ?
Jurkat viability: inactive; SF1 activator: 59; HEK293 NFkB inh: inactive; RORa activator: 54

How did CCCc1cc(C(N)=O)c(NC(=O)c2ccco2)s1 do in these assays?
Jurkat viability: inactive; SF1 activator: 60; HEK293 NFkB inh: inactive; RORa activator: 59

How did CN(C)c1ccc(NC(=O)c2ccc(COc3cccc(Cl)c3)o2)cc1 do in these assays?
SF1 activator: inactive; HEK293 NFkB inh: inactive; RORa activator: 73

What do the screens show for `O=C(CCn1cccc1)NCCc1ccc(Cl)cc1`?
Jurkat viability: inactive; SF1 activator: inactive; HEK293 NFkB inh: inactive; RORa activator: inactive

How did O=C(Oc1ccc(-c2ccccc2)cc1)N1CCOCC1 do in these assays?
Jurkat viability: inactive; SF1 activator: inactive; HEK293 NFkB inh: inactive; RORa activator: 60.6

Results for N#CC(C#N)=c1ccc2c(c1)NC1(CCCCC1)N=2 ?
Jurkat viability: 42; SF1 activator: inactive; HEK293 NFkB inh: inactive; RORa activator: inactive

What do the screens show for `Fc1cccc(CN2CCN(c3ncccn3)CC2)c1`?
Jurkat viability: inactive; SF1 activator: inactive; HEK293 NFkB inh: inactive; RORa activator: inactive

Results for COc1ccc(N2CCn3c2nc2c3c(=O)n(CCCc3ccccc3)c(=O)n2C)c(OC)c1 ?
Jurkat viability: 49.8; SF1 activator: inactive; HEK293 NFkB inh: inactive; RORa activator: inactive

What do the screens show for `O=C(Nc1ccc(NC(=O)C2CC2)nc1)c1ccccn1`?
SF1 activator: inactive; HEK293 NFkB inh: inactive; RORa activator: inactive

Results for COc1cc(C(=O)N2CCN(c3cccc(C)c3C)CC2)cc(OC)c1OC ?
Jurkat viability: 93.5; SF1 activator: inactive; HEK293 NFkB inh: inactive; RORa activator: inactive

How did CCS(=O)(=O)Nc1cc(-c2nc3cccnc3s2)ccc1C do in these assays?
Jurkat viability: inactive; SF1 activator: 71.0; HEK293 NFkB inh: inactive; RORa activator: inactive

Results for CCOC(=O)c1nc(S(C)(=O)=O)ncc1N1CCOCC1 ?
Jurkat viability: inactive; SF1 activator: inactive; HEK293 NFkB inh: inactive; RORa activator: inactive

Results for CCN=c1scc(-c2ccc3c(c2)NC(=O)CO3)n1N=C1CCCC1 ?
Jurkat viability: 36.3; SF1 activator: inactive; HEK293 NFkB inh: inactive; RORa activator: inactive

What do the screens show for `COc1ccc(S(=O)(=O)Nc2ccc(F)c(Cl)c2)cc1OC`?
Jurkat viability: inactive; SF1 activator: inactive; HEK293 NFkB inh: inactive; RORa activator: inactive

What do the screens show for `COc1ccc(C(=O)N2CCN(C(=O)c3cc(OC)c(OC)c(OC)c3)CC2)cc1`?
Jurkat viability: inactive; SF1 activator: inactive; HEK293 NFkB inh: inactive; RORa activator: inactive

How did CC(C)(C)n1ncc2c(=O)n(CC(=O)NC3CCCCC3)cnc21 do in these assays?
Jurkat viability: inactive; SF1 activator: 68; HEK293 NFkB inh: inactive; RORa activator: inactive

High-throughput results (PubChem BioAssay)
